Laboratory results reported in ChEMBL document CHEMBL5390213 (ACS Med Chem Lett, 2023).
Calls of active or inactive are those of the source. The calls are words filed in the database; no cut-off is given here.

Experiments:
CHP-134 [1] = assay: Growth inhibition of MYCN-amplified human CHP-134 cells assessed as reduction in cell viability measured after 3 days by Celltiter-glo assay; type: functional; conditions: CHP-134, 72 h, time 3 day
Procedure, shortened: (§1)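 MYCN-amplified Kelly and CHP-134 neuroblastoma cells were exposed to a nine-point serial dilution for 3 days. Viability was read by CellTiter-Glo and normalized to DMSO-treated cells, and GI50 was calculated. Values are reported with standard error of the mean. The highest dose tested was 5.00 or 2.50 μM.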

[2] = Growth inhibition of MYCN-amplified human Kelly cells assessed as reduction in cell viability measured after 3 days by Celltiter-glo assay; type: functional; conditions: 72 h, time 3 day; procedure, shortened: as §1
Tubulin (Homo sapiens) [3] = molecular target: T1, Tubulin (Homo sapiens) (UniProt P68371+Q9H4B7+P0DPH7+P68366+Q13509+Q71U36+P04350+Q3ZCM7+P07437+P68363+Q9BQE3+Q6PEY2+Q13885+Q9BVA1+Q9BUF5); assay: Inhibition of tubulin polymerization (unknown origin) assessed as destabilization of microtubule formation at 5 uM incubated for 45 mins by plate reader analysis; type: protein-complex assay
SK-N-BE(2)-C = assay: Antiproliferative activity against MYCN-amplified human SK-N-BE(2)-C cells assessed as reduction in cell viability measured after 3 days by Cell titer-glo assay; type: functional, cell-based; conditions: time 3.0 day
[4] = Microsomal stability in human liver microsomes assessed as half life; type: ADME, Microsome
Kelly [5] = assay: Induction of cell cycle arrest in human Kelly cells assessed as accumulation of cells in G2/M phase at 100 nM measured after 24 hrs by PI/RNAse staining based flow cytometric analysis; type: functional
Procedure, shortened: (§2)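 Cell cycle phase distribution, including G2/M fraction, quantified. n = 3 biological replicates, standard error. Unpaired two-tailed t test.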

CHP-134 [6] = assay: Induction of cell cycle arrest in human CHP-134 cells at 100 nM measured after 24 hrs by PI/RNAse staining based flow cytometric analysis; type: functional; procedure, shortened: as §2
Kelly [7] = assay: Induction of cell cycle arrest in human Kelly cells assessed as increase in cyclin B1 expression at 100 nM measured after 24 hrs by Western blot analysis; type: functional, cell-based
Procedure, shortened: (§3)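 Lysates immunoblotted for mitotic markers cyclin B1 and histone H3 phosphorylated at Ser10. GAPDH used as loading control. Levels compared against DMSO vehicle.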

CHP-134 [8] = assay: Induction of cell cycle arrest in human CHP-134 cells assessed as increase in cyclin B1 expression level at 100 nM measured after 24 hrs by Western blot analysis; type: functional, cell-based; procedure, shortened: as §3
Kelly [9] = assay: Induction of cell cycle arrest in human Kelly cells assessed as increase in phospho-histone H3 expression at 100 nM measured after 24 hrs by Western blot analysis; type: functional, cell-based; procedure, shortened: as §3
CHP-134 [10] = assay: Induction of cell cycle arrest in human CHP-134 cells assessed as increase in phospho-histone H3 expression at 100 nM measured after 24 hrs by Western blot analysis; type: functional, cell-based; procedure, shortened: as §3
Tubulin (Homo sapiens) [11] = molecular target: T1, Tubulin (Homo sapiens); assay: Disruption of microtubule network in human Kelly cells at 100 nM incubated for 24 hrs by DAPI staining based immunofluorescence analysis; type: cell-based
Procedure, shortened: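 Immunostained for α-tubulin (Alexa-488) with DAPI nuclear counterstain. Microtubule network integrity and tubulin compaction around nuclei assessed from representative images.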

Kelly [12] = assay: Induction of cell cycle arrest in human Kelly cells assessed as increase in phospho-histone H3 expression at 500 nM measured after 24 hrs by Western blot analysis; type: functional, cell-based
Procedure, shortened: (§4)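 Protein lysates were immunoblotted for the mitotic markers cyclin B1 and histone H3 phosphorylated at Ser10, with GAPDH as the loading control.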

CHP-134 [13] = assay: Induction of cell cycle arrest in human CHP-134 cells assessed as increase in phospho-histone H3 expression at 500 nM measured after 24 hrs by Western blot analysis; type: functional, cell-based; procedure, shortened: as §4
Kelly [14] = assay: Effect on cell cycle distribution in human Kelly cells at 500 nM measured after 24 hrs by PI/RNAse staining based flow cytometric analysis; type: functional
Procedure, shortened: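 Kelly cells were treated with 500 nM compound or DMSO for 24 h. Cell cycle phase distribution was then profiled and quantified, with n = 3 biological replicates and standard error shown.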

Kelly [15] = assay: Induction of cell cycle arrest in human Kelly cells assessed as increase in cyclin B1 expression at 500 nM measured after 24 hrs by Western blot analysis; type: functional, cell-based; procedure, shortened: as §4
CHP-134 [16] = assay: Induction of cell cycle arrest in human CHP-134 cells assessed as increase in cyclin B1 expression level at 500 nM measured after 24 hrs by Western blot analysis; type: functional, cell-based; procedure, shortened: as §4
Tubulin (Homo sapiens) [17] = molecular target: T1, Tubulin (Homo sapiens); assay: Disruption of microtubule network in human Kelly cells at 500 nM incubated for 24 hrs by DAPI staining based immunofluorescence analysis; type: cell-based
Procedure, shortened: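 Cells were then immunostained for α-tubulin (Alexa-488), with nuclei counterstained by DAPI. The microtubule network was examined in representative images.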

Structure (SMILES) | GI50 (CHP-134 [1]) | GI50 [2] | further results
COc1c(Cl)cc(-c2nccn3cc(-c4ccc(C)cc4)nc23)cc1Cl | 79 nM | 165 nM | inhibition (Tubulin (Homo sapiens) [3]): Active; Activity (SK-N-BE(2)-C): Active
COc1cc(-c2nccn3cc(-c4ccc(C)cc4)nc23)cc(OC)c1OC | 7 nM | 12 nM | half-life [4]: 26 min; inhibition (Tubulin (Homo sapiens) [3]): Active; Activity (Kelly [5]): Active; Activity (CHP-134 [6]): Active; Activity (Kelly [7]): Active; Activity (CHP-134 [8]): Active; Activity (Kelly [9]): Active; Activity (CHP-134 [10]): Active; Activity (SK-N-BE(2)-C): Active; Activity (Tubulin (Homo sapiens) [11]): Active
COc1c(F)cc(-c2nccn3cc(-c4ccc(C)cc4)nc23)cc1F | 175 nM | 402 nM | Activity (Kelly [12]): inactive; Activity (CHP-134 [13]): inactive; half-life [4]: 36.1 min; inhibition (Tubulin (Homo sapiens) [3]): Active; Activity (Kelly [14]): inactive; Activity (Kelly [15]): inactive; Activity (CHP-134 [16]): inactive; Activity (SK-N-BE(2)-C): Active; Activity (Tubulin (Homo sapiens) [17]): inactive
COc1cc(-c2cccn3cc(-c4ccc(Cl)cc4)nc23)cc(OC)c1OC | 1620 nM | 3420 nM | –
COc1cc(-c2cccn3cc(-c4ccc(C)cc4)nc23)cc(OC)c1OC | 152 nM | 217 nM | inhibition (Tubulin (Homo sapiens) [3]): Active
COc1cc(-c2cccc3nc(-c4ccc(C)cc4)cn23)cc(OC)c1OC | 3320 nM | 4920 nM | –
COc1c(Br)cc(-c2nccn3cc(-c4ccc(C)cc4)nc23)cc1Br | 469 nM | 504 nM | –
COc1cc(-c2cccn3cc(-c4ccc(C(F)(F)F)cc4)nc23)cc(OC)c1OC | 2090 nM | > 5000 nM | –
COc1cc(-c2cccn3cc(-c4ccc(F)cc4)nc23)cc(OC)c1OC | 1610 nM | 3000 nM | –
COc1cc(-c2cc(C)cn3cc(-c4ccc(C)cc4)nc23)cc(OC)c1OC | 381 nM | 717 nM | –
COc1cc2c(c(OC)c1OC)-c1ccc(OC)c(=O)cc1[C@@H](NC(C)=O)CC2 [COLCHICINE] | 8 nM | 9 nM | half-life [4]: > 60 min; Activity (Kelly [7]): Active; Activity (CHP-134 [8]): Active; Activity (Kelly [9]): Active; Activity (CHP-134 [10]): Active
COc1ccc(-c2cn3cccc(-c4cc(OC)c(OC)c(OC)c4)c3n2)cc1 | 511 nM | 1370 nM | –
Cc1ccc(-c2cn3ccnc(-c4cc(Cl)c(F)c(Cl)c4)c3n2)cc1 | > 2500 nM | > 2500 nM | –
Cc1ccc(-c2cn3ccnc(-c4cc(F)cc(F)c4)c3n2)cc1 | 474 nM | 438 nM | –
